Laboratory results published in ChEMBL document CHEMBL1687824, “Overexpression of patA and patB, which encode ABC transporters, is associated with fluoroquinolone resistance in clinical isolates of Streptococcus pneumoniae” (2011).
≈ marks a conversion by molar mass, not a printed value.

Key:
Type in all cases: functional
Streptococcus pneumoniae [1] = assay: Antibacterial activity against fluoroquinolone, dye-resistant Streptococcus pneumoniae M297 overexpressing patA, patB by standardized agar doubling dilution method
Procedure, shortened: (§1)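 MIC by agar doubling dilution following BSAC guidelines. Strains grown in brain heart infusion broth 24 h at 37°C in 5% CO2. Where an efflux pump inhibitor applies, MIC redetermined with reserpine at 20 μg/ml or sodium orthovanadate at 50 μM. Synergy taken as a fall in MIC of ≥2 dilutions with inhibitor present. Dye resistance defined relative to R6 (both dyes ≥2 dilutions higher).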

Streptococcus pneumoniae [2] = assay: Antibacterial activity against fluoroquinolone, dye-resistant Streptococcus pneumoniae M45 overexpressing patA, patB by standardized agar doubling dilution method in presence of 20 ug/ml reserpine efflux pump inhibitor; procedure, shortened: as §1
Streptococcus pneumoniae [3] = assay: Antibacterial activity against Streptococcus pneumoniae M87A overexpressing patA, patB and inactivated patA with single mutation by standardized agar doubling dilution method
Procedure, shortened: (§2)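 MICs were determined by agar doubling dilution following BSAC guidelines, with no efflux inhibitor. Strains were grown in brain heart infusion broth for 24 h at 37°C in 5% CO2. Species identity was confirmed by Gram stain, optochin sensitivity and capsule test. Control strain R6 was tested alongside.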

Streptococcus pneumoniae [4] = assay: Antibacterial activity against fluoroquinolone-resistant Streptococcus pneumoniae M83 FQ-R overexpressing patA, patB by standardized agar doubling dilution method in presence of 20 ug/ml reserpine efflux pump inhibitor
Procedure, shortened: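 Clinical S. pneumoniae isolates grown in BHI broth 24 h at 37°C in 5% CO2. MICs by agar doubling dilution per BSAC guidelines, alone or with efflux inhibitor reserpine (20 μg/ml) or sodium orthovanadate (50 μM). Synergy defined as ≥2-dilution MIC reduction in presence of inhibitor.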

Streptococcus pneumoniae [5] = assay: Antibacterial activity against fluoroquinolone, dye-resistant Streptococcus pneumoniae M296 overexpressing patA, patB by standardized agar doubling dilution method; procedure, shortened: as §1
Streptococcus pneumoniae [6] = assay: Antibacterial activity against Streptococcus pneumoniae M87B overexpressing patA, patB and inactivated patB with single mutation by standardized agar doubling dilution method in presence of 50 uM sodium orthovanadate efflux pump inhibitor
Procedure, shortened: (§3)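 MICs were determined by BSAC agar doubling dilution in the presence of sodium orthovanadate at 50 μM. Cultures were grown in BHI broth for 24 h at 37°C in 5% CO2, with R6 as control. Synergy was defined as an MIC reduction of ≥2 dilutions with the inhibitor present.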

Streptococcus pneumoniae [7] = assay: Antibacterial activity against dye-resistant Streptococcus pneumoniae M55 DR overexpressing patA, patB by standardized agar doubling dilution method; procedure, shortened: as §2
Streptococcus pneumoniae [8] = assay: Antibacterial activity against Streptococcus pneumoniae M46A overexpressing patA, patB and inactivated patA with single mutation by standardized agar doubling dilution method; procedure, shortened: as §2
Streptococcus pneumoniae [9] = assay: Antibacterial activity against Streptococcus pneumoniae M304 overexpressing patA, patB and inactivated patA with single mutation by standardized agar doubling dilution method in presence of 20 ug/ml reserpine efflux pump inhibitor
Procedure, shortened: (§4)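 MICs determined by BSAC standardized agar doubling dilution. Strains were grown in brain heart infusion broth for 24 h at 37°C in 5% CO2. Inhibitor arms had reserpine at 20 μg/ml or sodium orthovanadate at 50 μM in the agar. Mutants were made by transforming magellan2 insertion amplimers into clinical isolates and selecting on spectinomycin 100 mg/liter, with a no-DNA spontaneous-mutation control.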

Streptococcus pneumoniae [10] = assay: Antibacterial activity against fluoroquinolone, dye-resistant Streptococcus pneumoniae M50 overexpressing patA, patB by standardized agar doubling dilution method in presence of 20 ug/ml reserpine efflux pump inhibitor; procedure, shortened: as §1
Streptococcus pneumoniae [11] = assay: Antibacterial activity against Streptococcus pneumoniae M315 overexpressing patA, patB and inactivated patA with single mutation by standardized agar doubling dilution method; procedure, shortened: as §4
Streptococcus pneumoniae [12] = assay: Antibacterial activity against Streptococcus pneumoniae M300 overexpressing patA, patB and inactivated patA with single mutation by standardized agar doubling dilution method; procedure, shortened: as §4
Streptococcus pneumoniae [13] = assay: Antibacterial activity against Streptococcus pneumoniae M300 overexpressing patA, patB and inactivated patA with single mutation by standardized agar doubling dilution method in presence of 50 uM sodium orthovanadate efflux pump inhibitor; procedure, shortened: as §4
Streptococcus pneumoniae [14] = assay: Antibacterial activity against Streptococcus pneumoniae M87B overexpressing patA, patB and inactivated patB with single mutation by standardized agar doubling dilution method in presence of 20 ug/ml reserpine efflux pump inhibitor
Procedure, shortened: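 MICs were determined by BSAC agar doubling dilution in the presence of reserpine at 20 μg/ml. Strains were grown in BHI broth for 24 h at 37°C in 5% CO2, with R6 as control. Synergy was defined as an MIC drop of ≥2 dilutions with the inhibitor.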

Streptococcus pneumoniae [15] = assay: Antibacterial activity against wild type Streptococcus pneumoniae M4 NCTC 7465 type 1 by standardized agar doubling dilution method in presence of 50 uM sodium orthovanadate efflux pump inhibitor
Streptococcus pneumoniae [16] = assay: Antibacterial activity against fluoroquinolone, dye-resistant Streptococcus pneumoniae M297 overexpressing patA, patB by standardized agar doubling dilution method in presence of 50 uM sodium orthovanadate efflux pump inhibitor; procedure, shortened: as §1
Streptococcus pneumoniae [17] = assay: Antibacterial activity against fluoroquinolone-resistant Streptococcus pneumoniae M97 FQ-R overexpressing patA, patB by standardized agar doubling dilution method
Procedure, shortened: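 MIC by agar doubling dilution per BSAC guidelines; strains pregrown in brain heart infusion broth 24 h, 37°C, 5% CO2. MICs measured alone and with efflux pump inhibitors reserpine (20 μg/ml) or sodium orthovanadate (50 μM); synergy defined as ≥2-dilution MIC reduction in presence of inhibitor.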

Streptococcus pneumoniae [18] = assay: Antibacterial activity against Streptococcus pneumoniae M309 overexpressing patA, patB and inactivated patB with single mutation by standardized agar doubling dilution method in presence of 20 ug/ml reserpine efflux pump inhibitor; procedure, shortened: as §4
Streptococcus pneumoniae [19] = assay: Antibacterial activity against Streptococcus pneumoniae M45B overexpressing patA, patB and inactivated patB with single mutation by standardized agar doubling dilution method in presence of 50 uM sodium orthovanadate efflux pump inhibitor; procedure, shortened: as §3
Streptococcus pneumoniae [20] = assay: Antibacterial activity against Streptococcus pneumoniae M311B overexpressing patA, patB and inactivated patB with single mutation by standardized agar doubling dilution method; procedure, shortened: as §4
Streptococcus pneumoniae [21] = assay: Antibacterial activity against Streptococcus pneumoniae M307 overexpressing patA, patB and inactivated patB with single mutation by standardized agar doubling dilution method in presence of 20 ug/ml reserpine efflux pump inhibitor; procedure, shortened: as §4
Streptococcus pneumoniae [22] = assay: Antibacterial activity against fluoroquinolone, dye-resistant Streptococcus pneumoniae M42 overexpressing patA, patB by standardized agar doubling dilution method in presence of 50 uM sodium orthovanadate efflux pump inhibitor; procedure, shortened: as §1
Streptococcus pneumoniae [23] = assay: Antibacterial activity against fluoroquinolone, dye-resistant Streptococcus pneumoniae M297 overexpressing patA, patB by standardized agar doubling dilution method in presence of 20 ug/ml reserpine efflux pump inhibitor; procedure, shortened: as §1
Streptococcus pneumoniae [24] = assay: Antibacterial activity against Streptococcus pneumoniae M298 overexpressing patA, patB and inactivated patA with single mutation by standardized agar doubling dilution method; procedure, shortened: as §4
Streptococcus pneumoniae [25] = assay: Antibacterial activity against fluoroquinolone, dye-resistant Streptococcus pneumoniae by standardized agar doubling dilution method in presence of 20 ug/ml reserpine efflux pump inhibitor; procedure, shortened: as §1
Streptococcus pneumoniae [26] = assay: Antibacterial activity against Streptococcus pneumoniae M306 overexpressing patA, patB and inactivated patB with single mutation by standardized agar doubling dilution method in presence of 20 ug/ml reserpine efflux pump inhibitor; procedure, shortened: as §4
Streptococcus pneumoniae [27] = assay: Antibacterial activity against Streptococcus pneumoniae M308 overexpressing patA, patB and inactivated patB with single mutation by standardized agar doubling dilution method; procedure, shortened: as §4

Compound	MIC (Streptococcus pneumoniae [1]) [µg/mL]	MIC (Streptococcus pneumoniae [2]) [µg/mL]	MIC (Streptococcus pneumoniae [3]) [µg/mL]	MIC (Streptococcus pneumoniae [4]) [µg/mL]	MIC (Streptococcus pneumoniae [5]) [µg/mL]	MIC (Streptococcus pneumoniae [6]) [µg/mL]	MIC (Streptococcus pneumoniae [7]) [µg/mL]	MIC (Streptococcus pneumoniae [8]) [µg/mL]	MIC (Streptococcus pneumoniae [9]) [µg/mL]	MIC (Streptococcus pneumoniae [10]) [µg/mL]	MIC (Streptococcus pneumoniae [11]) [µg/mL]	MIC (Streptococcus pneumoniae [12]) [µg/mL]	MIC (Streptococcus pneumoniae [13]) [µg/mL]	MIC (Streptococcus pneumoniae [14]) [µg/mL]	MIC (Streptococcus pneumoniae [15]) [µg/mL]	MIC (Streptococcus pneumoniae [16]) [µg/mL]	MIC (Streptococcus pneumoniae [17]) [µg/mL]	MIC (Streptococcus pneumoniae [18]) [µg/mL]	MIC (Streptococcus pneumoniae [19]) [µg/mL]	MIC (Streptococcus pneumoniae [20]) [µg/mL]	other results
O=C(O)c1cn(C2CC2)c2cc(N3CCNCC3)c(F)cc2c1=O [CIPROFLOXACIN]	8 (≈ 24.1 µM)	1	8 (≈ 24.1 µM)	64	2 (≈ 6.04 µM)	8	0.25 (≈ 0.754 µM)	0.12 (≈ 0.362 µM)	1	32	2 (≈ 6.04 µM)	2 (≈ 6.04 µM)	2	8	1	8	8 (≈ 24.1 µM)	1	1	8 (≈ 24.1 µM)	MIC (Streptococcus pneumoniae [21]): 8 µg/mL; MIC (Streptococcus pneumoniae [22]): 16 µg/mL; MIC (Streptococcus pneumoniae [23]): 2 µg/mL; MIC (Streptococcus pneumoniae [24]): 8 µg/mL (≈ 24.1 µM); MIC90 (Streptococcus pneumoniae [25]): 4 µg/mL; MIC (Streptococcus pneumoniae [26]): 4 µg/mL; MIC (Streptococcus pneumoniae [27]): 2 µg/mL (≈ 6.04 µM)
CC[n+]1c(-c2ccccc2)c2cc(N)ccc2c2ccc(N)cc21.[Br-] [HOMIDIUM BROMIDE]	8	0.5	0.5	4	8	0.5	16	0.5	0.5	0.5	0.25	0.5	0.5	0.5	0.3	1	4	0.5	0.5	0.5	MIC (Streptococcus pneumoniae [21]): 0.5 µg/mL; MIC (Streptococcus pneumoniae [22]): 1 µg/mL; MIC (Streptococcus pneumoniae [23]): 0.5 µg/mL; MIC (Streptococcus pneumoniae [24]): 0.5 µg/mL; MIC90 (Streptococcus pneumoniae [25]): 0.5 µg/mL; MIC (Streptococcus pneumoniae [26]): 0.5 µg/mL; MIC (Streptococcus pneumoniae [27]): 0.25 µg/mL
